Laboratory results from ChEMBL document CHEMBL4038338 (J Med Chem, 2017).
Calls of active or inactive are those of the source. No cut-off for these calls is given here.

Columns and labels:
[1] = biological target: T1, Calpain-1 catalytic subunit (Homo sapiens) (UniProt P07384); assay: Inhibition of human erythrocytes calpain-1 using Suc-Leu-Tyr-AMC as substrate in presence of up to 10 mM glutathione by kinetic fluorescence assay
T1 sequence (whole entry): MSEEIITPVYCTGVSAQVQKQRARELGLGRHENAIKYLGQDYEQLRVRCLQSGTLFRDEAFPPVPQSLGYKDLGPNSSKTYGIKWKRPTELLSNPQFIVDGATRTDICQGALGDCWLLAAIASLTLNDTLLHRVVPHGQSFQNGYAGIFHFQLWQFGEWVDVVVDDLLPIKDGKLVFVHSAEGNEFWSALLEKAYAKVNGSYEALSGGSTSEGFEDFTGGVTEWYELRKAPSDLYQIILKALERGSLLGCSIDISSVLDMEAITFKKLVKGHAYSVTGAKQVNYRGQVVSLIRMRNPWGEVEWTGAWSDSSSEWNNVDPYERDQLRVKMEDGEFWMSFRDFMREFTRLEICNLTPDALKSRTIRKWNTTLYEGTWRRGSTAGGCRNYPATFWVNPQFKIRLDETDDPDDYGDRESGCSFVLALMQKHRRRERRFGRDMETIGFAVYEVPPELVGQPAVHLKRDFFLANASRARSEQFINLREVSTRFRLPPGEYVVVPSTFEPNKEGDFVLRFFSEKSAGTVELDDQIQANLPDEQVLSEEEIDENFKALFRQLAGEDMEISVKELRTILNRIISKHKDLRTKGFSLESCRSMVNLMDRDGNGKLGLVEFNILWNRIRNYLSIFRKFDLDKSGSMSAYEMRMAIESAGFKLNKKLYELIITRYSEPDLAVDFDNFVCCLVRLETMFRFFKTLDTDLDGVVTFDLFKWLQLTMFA

[2] = biological target: T2, Calpain-1 catalytic subunit (Rattus norvegicus, UniProt P97571); assay: (§1) Inhibition of calpain-1 in rat hippocampal slices assessed as prevention of NMDA-induced spectrin cleavage preincubated for 30 mins followed by NMDA addition measured after 5 hrs by Western blot analysis
T2 sequence (P97571 whole entry): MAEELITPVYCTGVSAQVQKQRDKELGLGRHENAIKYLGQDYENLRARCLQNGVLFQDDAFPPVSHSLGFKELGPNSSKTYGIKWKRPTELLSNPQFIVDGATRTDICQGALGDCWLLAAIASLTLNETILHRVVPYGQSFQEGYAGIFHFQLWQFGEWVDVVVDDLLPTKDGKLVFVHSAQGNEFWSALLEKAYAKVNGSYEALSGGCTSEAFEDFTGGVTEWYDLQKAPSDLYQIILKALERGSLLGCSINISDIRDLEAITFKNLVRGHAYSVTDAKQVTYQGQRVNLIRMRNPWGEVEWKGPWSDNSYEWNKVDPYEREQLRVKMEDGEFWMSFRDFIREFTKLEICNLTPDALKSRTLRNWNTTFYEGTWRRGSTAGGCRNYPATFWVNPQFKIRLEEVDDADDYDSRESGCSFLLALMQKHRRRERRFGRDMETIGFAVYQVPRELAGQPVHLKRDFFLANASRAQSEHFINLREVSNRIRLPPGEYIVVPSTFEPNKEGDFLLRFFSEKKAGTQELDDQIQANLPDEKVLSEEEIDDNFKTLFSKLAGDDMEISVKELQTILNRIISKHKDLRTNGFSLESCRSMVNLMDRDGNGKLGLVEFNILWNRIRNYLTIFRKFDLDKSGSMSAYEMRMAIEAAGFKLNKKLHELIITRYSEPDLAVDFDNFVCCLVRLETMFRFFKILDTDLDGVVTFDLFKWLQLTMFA
How it was run: (§2)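 Organotypic rat hippocampal slice cultures kept 6–8 days in 2% serum medium; 30 min inhibitor pre-incubation, then 10 µM NMDA for 5 h at 34°C, 5% CO2. Slices lysed; 150/145 kDa spectrin breakdown products quantified by densitometric Western blot with anti-spectrin alpha chain antibody.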

[3] = biological target: T3, Calpain-1 catalytic subunit (Rattus norvegicus) (UniProt P97571); assay: as §1; how it was run: as §2
T3 sequence (whole entry): T2 sequence (P97571 whole entry)

[4] = biological target: T4, Calpain-1 catalytic subunit (Homo sapiens, UniProt P07384); assay: Inhibition of human erythrocytes calpain-1 using Suc-Leu-Tyr-AMC as substrate by kinetic fluorescence assay; settings: read-out: Ki
T4 sequence (P07384 whole entry): T1 sequence (whole entry)

[5] = species on record: Homo sapiens; assay: Selectivity ratio of Ki for recombinant human procathepsin K expressed in Escherichia coli to Ki for human erythrocytes calpain-1
How it was run: (§3)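 Ki ratios from kinetic fluorescence assays. Cathepsins B (0.25 nM), L (1 nM), K (3 nM) and S (0.5 nM) in MES buffer at pH 6.0. All at room temperature; Ki by Cheng-Prusoff.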

[6] = Selectivity ratio of Ki for human liver cathepsin L to Ki for human erythrocytes calpain-1
[7] = Thiol reactivity using recombinant human full length 13C-labeled La antigen (100 to 324 residues) expressed in Escherichia coli BL21(DE3) by ALARM NMR
[8] = species on record: Homo sapiens; assay: Selectivity ratio of Ki for recombinant human cathepsin S expressed in Escherichia coli to Ki for human erythrocytes calpain-1; how it was run: as §3
[9] = Selectivity ratio of Ki for human liver cathepsin B to Ki for human erythrocytes calpain-1
[10] = tested on: Rattus norvegicus; assay: Neuroprotective activity in Fisher rat assessed as effect on rapid eye movement time at 3 mg/kg administered via oral gavage measured after 8 hrs at the beginning of 12 hr light period by EEG analysis relative to control; assay type: functional
How it was run: (§4)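 Male Fisher rats (250–330 g) fitted with frontal/occipital EEG electrodes under ketamine/pentobarbital. Dosed by gavage in Cremophor EL/Capmul PG8 (20:80) just before recording. EEG recorded for 8 h from the start of the light period, without food or water. Crossover design with alternate treatment one week later; each animal served as its own control. Results as % of vehicle.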

[11] = tested on: Rattus norvegicus; assay: Neuroprotective activity in Wistar rat assessed as protection against scopolamine-induced cognitive impairment at 1 to 3 mg/kg, sc administered prior to scopolamine induction measured after 24 hrs; assay type: functional, organism-based
How it was run: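 Scopolamine 0.1 mg/kg s.c., with test compound given s.c. beforehand in ethanol/PEG400/water (20:30:50). Single step-through passive avoidance training: 2 min habituation in the lit compartment, then a 0.5 mA, 2 s footshock on entering the dark side. Latency to enter the dark compartment measured 24 h later; n=14–47/group.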

[12] = biological target: T3, Calpain-1 catalytic subunit (Rattus norvegicus); assay: Inhibition of calpain-1 in rat hippocampal slices assessed as prevention of NMDA-induced tau cleavage preincubated for 30 mins followed by NMDA addition measured after 5 hrs by Western blot analysis
How it was run: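 Same slice protocol: rat hippocampal organotypic cultures, 30 min inhibitor pre-incubation, 10 µM NMDA for 5 h at 34°C, 5% CO2; lysates probed by densitometric Western blot for the 17 kDa tau cleavage fragment using anti-Tau 1 antibody.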

[13] = tested on: Rattus norvegicus; assay: Neuroprotective activity in Fisher rat assessed as effect on latency in rapid eye movement at 3 mg/kg administered via oral gavage measured for 8 hrs at the beginning of 12 hr light period by EEG analysis relative to control; assay type: functional; how it was run: as §4
[14] = tested on: Rattus norvegicus; assay: Neuroprotective activity in sc dosed Sprague-Dawley rat assessed as increase in microdialysate acetylcholine levels in medial prefrontal cortex measured every 20 mins by HPLC analysis; assay type: functional, organism-based
How it was run: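 Male Sprague-Dawley rats (290–320 g) implanted with medial prefrontal cortex microdialysis probes. Perfusion with Ringer solution containing 1 µM neostigmine at 1.5 µL/min. Twenty-minute fractions collected, six before and six after 1, 3 or 10 mg/kg s.c. (ethanol/PEG400/water vehicle). Acetylcholine measured by HPLC with an enzyme reactor and electrochemical detection, expressed as % of baseline.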

[15] = tested on: Rattus norvegicus; assay: Neuroprotective activity in Fisher rat assessed as effect on rapid eye movement sleep pattern administered via oral gavage measured after 8 hrs at the beginning of 12 hr light period by EEG analysis; assay type: functional; how it was run: as §4
[16] = tested on: Rattus norvegicus; assay: Neuroprotective activity in Fisher rat assessed as effect on latency in rapid eye movement at 10 mg/kg administered via oral gavage measured for 8 hrs at the beginning of 12 hr light period by EEG analysis relative to control; assay type: functional; how it was run: as §4
[17] = tested on: Rattus norvegicus; assay: Neuroprotective activity in Fisher rat assessed as effect on rapid eye movement time at 10 mg/kg administered via oral gavage measured after 8 hrs at the beginning of 12 hr light period by EEG analysis relative to control; assay type: functional; how it was run: as §4
[18] = tested on: Rattus norvegicus; assay: Neuroprotective activity in Fisher rat assessed as effect on latency in rapid eye movement at 1 mg/kg administered via oral gavage measured for 8 hrs at the beginning of 12 hr light period by EEG analysis relative to control; assay type: functional; how it was run: as §4
[19] = biological target: T3, Calpain-1 catalytic subunit (Rattus norvegicus); assay: Inhibition of calpain-1 in rat hippocampal slices assessed as prevention of amyloid beta(1-42) globulomer-induced synaptic deficits at 10 nM co-administered with amyloid beta(1-42) globulomer […] by Schaffer collateral analysis; settings: in the assay text read “after 1 day” for “after 1 hr”
How it was run: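 Hippocampal slices from 9–10-day-old Wistar rats cultured 15–18 days; 82 nM Aβ1-42 globulomer added to medium 1 day before recording, with compound co-applied; vehicle-only group included. Slices moved to interface chamber perfused with aCSF ≥1 h before recording; input/output after Schaffer collateral stimulation; 2-way repeated-measures ANOVA, Holm-Sidak.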

inhibition [1]	IC50 [2] [nM]	fIC50 [3] [nM]	Ki [4] [nM]	fIC50 [12] [nM]	inhibition [19]	SMILES	Ratio Ki [5]	Ratio Ki [6]	Thiol reactivity [7]	Ratio Ki [8]	Ratio Ki [9]	Activity [10] [%]	Activity [11]	Activity [13] [%]	Activity [14]	Activity [15]	Activity [16] [%]	Activity [17] [%]	Activity [18] [%]
Active	971	39	18	–	–	NC(=O)C(=O)C(Cc1ccccc1)NC(=O)c1cccnc1-n1ccc(-c2ccccc2)n1 (stereo not given)	–	–	–	–	–	–	–	–	–	–	–	–	–
Active	3200	288	46	–	–	NC(=O)C(=O)C(Cc1ccccc1)NC(=O)c1cccnc1-n1cc2ccccc2n1 (stereo not given)	6	124	Metabolite not detected	51	6	–	–	–	–	–	–	–	–
Active	591	41	34	46	Active	NC(=O)C(=O)C(Cc1ccccc1)NC(=O)c1cccnc1-n1ccc(-c2ccc(F)cc2)n1 (stereo not given)	–	–	–	–	–	131	Active	99	Dose-dependent effect	Dose-dependent effect	80	125	100
Active	> 10000	–	100	–	–	CCN(CC)Cc1ccc(-c2ccn(-c3ncccc3C(=O)NC(Cc3ccccc3)C(=O)C(N)=O)n2)cc1 (stereo not given)	< 1	3	Metabolite not detected	69	<1	–	–	–	–	–	–	–	–
